Consider 13 compounds from PubChem BioAssay.

Calls of active or inactive are those of the source.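 The calls were made as follows, unless noted: active = a full or partial loss of lipid-probe fluorescence in the fish gall bladder, intestine or both, judged by eye; inactive = no fluorescence loss, or compound toxic to the fish.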

Assay [1] in a line: inhibitors of TNFa-induced NFkB p65 translocation, primary screen, imaging, HUVEC, MLSMR starter and 10KST1 sets (AID 438;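 active = inhibition above 20% together with a positive visual image hit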;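 also: compound added about 3h40 before a 20 min TNFalpha stimulation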;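 as to inhibition: signal is the nuclear over cytoplasmic p65 intensity ratio per well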). As to conditions: HUVEC TNFa-induced p65 nuclear translocation; cell count: measured here: nuclei count (cytotoxicity indicator), at 2.08 µM; inhibition: at 2 µM, stronger effect = higher value, 0% TNFa-plus-vehicle, 100% no-TNFa wells.
The nature of assay [2]: inhibitors of E-selectin induction by TNFa, primary screen, imaging, HUVEC, immunofluorescence, MLSMR starter and 10KST1 sets (AID 487;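 active = visually confirmed hit in the image check and inhibition above 20%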;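 as to inhibition: signal is fraction of cell area covered by stained E-selectin grains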;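 as to nuclei count: 100% = median nuclei count of all wells on the same plate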). Particulars: HUVEC TNFalpha-induced E-selectin immunofluorescence imaging, at 2 µM; inhibition: stronger effect = higher value; nuclei count: measured here: cell number, toxicity.
The nature of assay [3]: DUSP6 inhibitors restoring Erk phosphorylation by chemical complementation, primary imaging in DUSP6-transfected HeLa (AID 609;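 active = compounds giving at least 50% inhibition in the cell-based MKP-3 phosphatase rescue imaging test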;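 as to inhibition: phospho-Erk level distribution per well compared with pooled transfected vehicle control wells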). As to conditions: HeLa MKP-3 transfected, phospho-Erk imaging KS statistic, at 10 µM, cells stimulated with TPA for 15 min.
Assay [4] deals with Dual specificity protein phosphatase 6 (Homo sapiens) (UniProt Q16828). The description is as above. As to conditions: HeLa MKP-3 transfected, phospho-Erk imaging KS statistic; at 10 µM; stronger effect = higher value; cells stimulated with TPA for 15 min.
Assay [5] deals with Voltage-gated potassium channel subunit beta-2 (Rattus norvegicus) (UniProt P62483). As to the kind of experiment: KvBeta enzyme negative modulators, primary screen, biochemical, NADPH fluorescence (AID 622;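 active = fluorescence slope higher than the sample average by over 3 SD, cut at about -0.22 in these data, passing the limit was not always enough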;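 also: slope of raw intensity against log time taken from 70 to 1610 s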). As to conditions: recombinant KvBeta, 4-cyanobenzaldehyde reduction, at 10 µM, stronger effect = higher value.
Assay [6] has the same target. As to the kind of experiment: KvBeta positive modulators, primary screen, biochemical, NADPH fluorescence (AID 623;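 active = NADPH fluorescence slope more negative than the mean of all samples by about 3 SD, 99.7% confidence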;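 also: fluorescence intensity change per second fitted from 20 to 320 s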). Particulars: Recombinant KvBeta, NADPH fluorescence decrease slope, 10 min; at 10 µM; stronger effect = lower value.
In assay [7] the target is Muscarinic acetylcholine receptor M4 (Homo sapiens) (UniProt P08173). In words: compounds altering M4/GIRK thallium flux, either direction, primary screen, M4 allosteric agonist project, cell-based, HEK293 M4/GIRK, BTC-AM (AID 625;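 active = fluorescence slope after compound addition differing from the mean of all tested samples at 99.7% confidence, mostly higher but some lower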;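 also: thallium influx through GIRK channels coupled to M4 in HEK293 cells with BTC-AM dye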). Particulars: at 10 µM, actives lie on both sides. A digest of the protocol: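 System: HEK293 cells with M4 receptor and GIRK channels | Incubation: Cells overnight at 37 °C, BTC-AM loading 1 h, reads 2 min total | Technique: Kinetic BTC-AM fluorescence sampled at 1 Hz, 10 s pre-addition baseline | Measure: Post-addition slope, 15–24 s, of baseline-normalized fluorescence | Control set: Carbachol positive, DMSO negative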

Assay [8] is described as follows: inhibitors of larval lipid processing in zebrafish, primary screen, whole organism, PED6 fluorescence, gall bladder and intestine (AID 686).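 Also: larvae 5 to 7 days old with five fish per well; signal comes from phospholipase A2 cleavage of quenched PED6 carried via bile; overnight exposure to compound and PED6 before scoring.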 Particulars: Zebrafish larvae PED6 lipid processing, fluorescence scoring; screened at 20 µM (by protocol). A digest of the protocol:
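Test system – live zebrafish larvae aged 5-7 days, whole organism · Buffer or medium – E3 fish medium · Reagent – quenched phospholipase substrate PED6, 100 nM final, ingested by larvae · Doses – 20 µM single dose · Incubation – overnight compound and PED6 incubation · Technique – visual fluorescence microscopy scoring of gall bladder, gut · Read-out basis – visual per-well fluorescence inhibition score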

Assay [9] in a line: inhibitors of Chlamydomonas gravitaxis, primary screen, whole organism, Chlamydomonas reinhardtii, WT vs cilia-less mutant, absorbance, 96-well (AID 463189;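 active = inhibition at or above 50% relative to wild type and mutant plate controls; inactive = inhibition below 50%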;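 also: 0% = wild type cc124 cells in DMSO and 100% = ciliumless bld1 mutant cells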). Particulars: OD600 absorbance, 2 days, at 10 µM, stronger effect = higher value.
The mark [10] stands for this setting: measured here: cell density z-score.
[11] abbreviates: measured here: nuclear c-Myc green intensity z-score.
The mark [12] stands for this setting: measured here: nuclear pErk red intensity z-score, stronger effect = higher value.

Dual specificity protein phosphatase 6 (Homo sapiens), sequence (Q16828 whole entry, looked up): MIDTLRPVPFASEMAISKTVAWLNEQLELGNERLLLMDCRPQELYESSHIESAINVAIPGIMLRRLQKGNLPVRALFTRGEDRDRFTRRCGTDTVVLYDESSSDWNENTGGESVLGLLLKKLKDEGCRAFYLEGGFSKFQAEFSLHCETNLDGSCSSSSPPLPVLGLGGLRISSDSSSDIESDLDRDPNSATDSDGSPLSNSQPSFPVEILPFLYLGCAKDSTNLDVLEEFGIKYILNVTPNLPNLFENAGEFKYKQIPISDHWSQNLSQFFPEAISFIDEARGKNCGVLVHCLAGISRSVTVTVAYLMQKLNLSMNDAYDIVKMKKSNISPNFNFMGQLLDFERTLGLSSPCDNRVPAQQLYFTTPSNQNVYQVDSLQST
Voltage-gated potassium channel subunit beta-2 (Rattus norvegicus), sequence (P62483 whole entry, looked up): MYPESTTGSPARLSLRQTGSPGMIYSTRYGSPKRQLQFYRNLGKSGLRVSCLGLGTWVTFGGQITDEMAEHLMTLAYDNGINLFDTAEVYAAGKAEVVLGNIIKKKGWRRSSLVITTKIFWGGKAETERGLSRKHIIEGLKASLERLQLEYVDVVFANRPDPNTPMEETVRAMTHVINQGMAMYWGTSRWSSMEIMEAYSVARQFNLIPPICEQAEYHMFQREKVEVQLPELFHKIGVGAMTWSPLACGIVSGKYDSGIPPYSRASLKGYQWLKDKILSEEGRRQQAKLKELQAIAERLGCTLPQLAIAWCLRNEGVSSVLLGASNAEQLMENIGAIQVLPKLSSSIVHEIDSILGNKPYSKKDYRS
Muscarinic acetylcholine receptor M4 (Homo sapiens), sequence (P08173 whole entry, looked up): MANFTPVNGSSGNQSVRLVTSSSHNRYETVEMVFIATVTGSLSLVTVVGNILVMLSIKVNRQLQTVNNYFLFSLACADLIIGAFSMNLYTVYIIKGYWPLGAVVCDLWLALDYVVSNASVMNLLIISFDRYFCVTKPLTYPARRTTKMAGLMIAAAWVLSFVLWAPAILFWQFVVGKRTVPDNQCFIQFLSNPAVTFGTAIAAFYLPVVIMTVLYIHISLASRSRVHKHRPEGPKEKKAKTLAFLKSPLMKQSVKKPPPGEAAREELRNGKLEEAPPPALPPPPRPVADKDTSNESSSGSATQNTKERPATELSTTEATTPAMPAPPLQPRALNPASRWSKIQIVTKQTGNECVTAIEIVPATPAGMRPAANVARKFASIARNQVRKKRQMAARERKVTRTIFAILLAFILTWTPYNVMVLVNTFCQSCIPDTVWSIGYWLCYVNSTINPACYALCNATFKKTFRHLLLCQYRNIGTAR

For `Cc1ccc(C(=O)NCC(C)(C)O)cc1`, the cell count in [1] was determined as 554. The inhibition in assay [1] is -5.3% (inactive); in assay [2] it was -1.3% (inactive); in assay [4], -3.95% (inactive); in assay [9], -5.2% (inactive). This compound also gave a nuclei count in assay [2] of 87.7%. For the same compound, the results for the z-score in assay [3] (setting [10]), in assay [3] (setting [11]) and in assay [3] (setting [12]) were -0.652, -0.297 and -0.959, respectively. Moreover, the fluorescence slope was -0.473 (inactive) in assay [5] and 0.00553 (inactive) in assay [7]. The NADPH fluorescence slope in assay [6] was -8.2e-05 (inactive). In addition, the compound was classed as inactive in assay [8].
Regarding `Cc1ccc(C2/C(=C(\O)c3ccc4c(c3)OCCO4)C(=O)C(=O)N2CCCN(C)C)o1` (centres undefined), the cell count in assay [1] came out at 360. The inhibition is -5.9% (inactive) in assay [1], 24.2% (inactive) in assay [2], 14% (inactive) in assay [4] and -17.7% (inactive) in [9]. In [2], this compound came in with a nuclei count of 113%. Also, the results for the z-score in [3] (setting [10]), in [3] (setting [11]) and in assay [3] (setting [12]) were -1.73, 0.575 and -0.16, respectively. For the same compound, the results for the fluorescence slope in assay [5] and in assay [7] were -0.474 (inactive) and 0.00787 (inactive), respectively. In assay [6], the NADPH fluorescence slope was -8.1e-06 (inactive). The result in [8] was inactive.
For `COc1ccc2c(c1)c(C(=O)CN1CCOCC1)c(C)n2C`, the cell count in assay [1] worked out at 628. Further, the inhibition in assay [1] was 0.5% (inactive); in [2] it was 57.3% (inactive); in assay [4], 17.8% (inactive); in [9] it was 27.4% (inactive). The compound also gave a nuclei count in assay [2] of 85.8%. The z-score in [3] (setting [10]) is -0.409; in assay [3] (setting [11]), -0.95; in [3] (setting [12]), 1.79. Besides, the results for the fluorescence slope in [5] and in assay [7] were -0.48 (inactive) and 0.00679 (inactive), respectively. Further, in assay [6], the NADPH fluorescence slope is -5.6e-05 (inactive). For the same compound, in assay [8], the outcome was “active; weak signal in gallbladder and intestine”.
For `Clc1ccc(-n2ncc3c(NCc4ccccn4)ncnc32)cc1`, the cell count in assay [1] is 537. Moreover, the inhibition in [1] is -14.9% (inactive); in assay [2], 6.6% (inactive); in [4], 1.42% (inactive); in [9], 0.96% (inactive). In assay [2], the nuclei count is 106%. Also, the z-score in assay [3] (setting [10]) was -1.8; in [3] (setting [11]) it was 2.08; in assay [3] (setting [12]) it was -1.64. The fluorescence slope in assay [5] was -0.374 (inactive); in assay [7], 0.0062 (inactive). Further, the NADPH fluorescence slope in [6] was 5.6e-06 (inactive). Besides, the compound was called inactive in assay [8].
Regarding `Cn1c(=O)n(CC(=O)Nc2ccccc2)c2ccccc21`, the cell count in assay [1] was determined as 382. Further, the inhibition is -4.5% (inactive) in assay [1], -15.2% (inactive) in [2], 22.3% (inactive) in assay [4] and -5.61% (inactive) in [9]. In addition, in [2], the nuclei count was 152%. The z-score in assay [3] (setting [10]) was -0.194; in assay [3] (setting [11]) it was 0.676; in [3] (setting [12]), -0.438. In addition, the fluorescence slope in [5] was -0.453 (inactive); in assay [7] it was 0.0039 (inactive). In assay [6], the NADPH fluorescence slope is -0.000119 (inactive). In [8], the compound was classed as inactive.
Consider `N#Cc1nc(COc2ccc(Cl)cc2)oc1N1CCN(Cc2ccccc2)CC1`, for which the cell count in [1] is 489. The inhibition in assay [1] is -3% (inactive); in [2], -24.2% (inactive); in [4] it was -2.29% (inactive); in [9] it was 3.53% (inactive). Moreover, in assay [2], the nuclei count worked out at 139%. The z-score in [3] (setting [10]) was -0.636; in [3] (setting [11]), 0.047; in assay [3] (setting [12]) it was 1.31. The results for the fluorescence slope in assay [5] and in assay [7] were -0.411 (inactive) and 0.00907 (inactive), respectively. The NADPH fluorescence slope in assay [6] is -5.4e-05 (inactive). In addition, the compound was called inactive in [8].
With `O=C(c1cc(N2CCCCC2)nc2ccccc12)N1CCOCC1`, the cell count in assay [1] was determined as 627. Besides, the inhibition was 3.5% (inactive) in [1], -37.7% (inactive) in assay [2], -15% (inactive) in assay [4] and 1.82% (inactive) in assay [9]. In assay [2], this compound came in with a nuclei count of 159%. In addition, the z-score was -1.1 in [3] (setting [10]), 2.14 in [3] (setting [11]) and 1.42 in assay [3] (setting [12]). The fluorescence slope is -0.422 (inactive) in [5] and 0.0052 (inactive) in [7]. Moreover, the NADPH fluorescence slope in assay [6] was -1.2e-05 (inactive). The result in assay [8] was inactive.
Turning to `Cc1cc2nncn2c(Cc2ccccc2)n1`, in [1], the cell count came to 407. The inhibition in assay [1] is -7.4% (inactive); in assay [2], -152% (inactive); in [4], -6.59% (inactive); in assay [9], -3.56% (inactive). In assay [2], this compound displayed a nuclei count of 183%. The z-score in assay [3] (setting [10]) was -1.1; in assay [3] (setting [11]), 0.267; in [3] (setting [12]), 0.816. The results for the fluorescence slope in assay [5] and in assay [7] were -0.428 (inactive) and 0.00485 (inactive), respectively. The NADPH fluorescence slope in [6] is -0.000108 (inactive). Also, in [8], the compound was classed as inactive.
As for `Cc1c(C)c2cc(Cl)c(O)c(CN3CCCC(C)C3)c2oc1=O` (centres undefined), the cell count in assay [1] came out at 540. For the same compound, the inhibition is -4.7% (inactive) in assay [1], 45.7% (inactive) in [2], 9.37% (inactive) in assay [4] and -7.68% (inactive) in [9]. The nuclei count in assay [2] was found to be 94.2%. The z-score in assay [3] (setting [10]) was 0.999; in assay [3] (setting [11]), 0.842; in assay [3] (setting [12]), -1.58. Also, the fluorescence slope in assay [5] was -0.0221 (inactive); in assay [7], 0.00608 (inactive). In addition, in assay [6], the NADPH fluorescence slope is -5.4e-06 (inactive). Further, in assay [8], the outcome was inactive.
Take `COc1cc2nc(-c3ccccc3)nc(N3CCCC3)c2cc1OC`: in [1], the cell count was determined as 397. Besides, the inhibition was -11.2% (inactive) in assay [1], -164% (inactive) in assay [2], 1.42% (inactive) in [4] and 17.6% (inactive) in assay [9]. Also, the nuclei count in [2] turned out to be 154%. For the same compound, the results for the z-score in [3] (setting [10]), in assay [3] (setting [11]) and in assay [3] (setting [12]) were 0.13, -0.48 and 0.0689, respectively. For the same compound, the fluorescence slope in [5] is -0.433 (inactive); in [7], 0.00381 (inactive). In assay [6], the NADPH fluorescence slope was -0.000105 (inactive). Besides, the call in assay [8] was inactive.
Consider `COc1ccc(N2CCN(c3oc(COc4ccc(Cl)cc4)nc3C#N)CC2)cc1`, for which the cell count in assay [1] turned out to be 374. Besides, the inhibition in assay [1] is -3.3% (inactive); in assay [2], -61.3% (inactive); in assay [4] it was 2.71% (inactive); in [9], -10.3% (inactive). The same compound had a nuclei count in assay [2] of 106%. Further, the z-score in [3] (setting [10]) worked out at 1.12; in assay [3] (setting [11]), 0.417; in [3] (setting [12]) it was 0.177. In addition, the fluorescence slope was -0.46 (inactive) in assay [5] and 0.00414 (inactive) in assay [7]. Besides, the NADPH fluorescence slope in [6] is -7e-05 (inactive). For the same compound, the compound was called inactive in assay [8].
Consider `O=C1C(=O)N(Cc2cccnc2)C(c2ccccn2)/C1=C(/O)c1ccc(F)cc1` (centres undefined), for which the cell count in assay [1] is 327. Also, the inhibition in assay [1] was -1.1% (inactive); in assay [2], -58.9% (inactive); in [4], -0.624% (inactive); in assay [9], -9.85% (inactive). Moreover, the nuclei count in assay [2] is 98%. Moreover, the results for the z-score in assay [3] (setting [10]), in assay [3] (setting [11]) and in assay [3] (setting [12]) were 1.24, 1.4 and -0.331, respectively. For the same compound, the fluorescence slope in assay [5] was -0.462 (inactive); in assay [7], 0.00549 (inactive). For the same compound, the NADPH fluorescence slope in assay [6] is -3.7e-05 (inactive). Also, the outcome in assay [8] was inactive.
As to `CC(NC(=O)CSc1nc2c(cc1C#N)CN(C)CC2)c1ccccc1` (centres undefined), in assay [1], the cell count is 739. In addition, the inhibition in assay [1] was 5.9% (inactive); in [2], -3.5% (inactive); in assay [4] it was 6.04% (inactive); in [9] it was 11.3% (inactive). The nuclei count in assay [2] was 170%. For the same compound, the z-score in [3] (setting [10]) was 0.748; in [3] (setting [11]), -0.601; in assay [3] (setting [12]), -0.682. Moreover, the results for the fluorescence slope in [5] and in assay [7] were -0.429 (inactive) and 0.00365 (inactive), respectively. In addition, the NADPH fluorescence slope in assay [6] was -3.9e-05 (inactive). In addition, the result in [8] was inactive.

Usually inhibition stands for the relative decrease from the control value, in per cent.
